This passage reports Selectivity, IC50 and inhibition results from ChEMBL document CHEMBL1128311, “Probes for narcotic receptor-mediated phenomena. 20. Alteration of opioid receptor subtype selectivity of the 5-(3-hydroxyphenyl)morphans by application of the message-address concept: preparation of delta-opioid receptor ligands” (J Med Chem, 1995).

The structures appear in SMILES notation. Values joined by “and” are separate entries in the source; they are usually repeats but may differ in a detail not shown here. Equal values may be shown once.

Assay [1] concerns the target Opioid receptors; mu & delta (Rattus norvegicus) (UniProt P33533+P33535). The experiment in a line: Selectivity as the ratio of IC50 value against mu receptor to that of delta receptor. The format is protein assay.
Assay [2] concerns the target Delta-type opioid receptor (Rattus norvegicus, UniProt P33533). Description: Inhibition of [3H]DADLE radioligand binding to rat brain opioid receptor delta 1.
For assay [3], the target named is T1, Kappa-type opioid receptor (Cavia porcellus, UniProt P41144). The experiment in a line: Inhibition of [3H]U-69593 radioligand binding to Guinea pig opioid receptor kappa 1.
T1 sequence (P41144 whole entry): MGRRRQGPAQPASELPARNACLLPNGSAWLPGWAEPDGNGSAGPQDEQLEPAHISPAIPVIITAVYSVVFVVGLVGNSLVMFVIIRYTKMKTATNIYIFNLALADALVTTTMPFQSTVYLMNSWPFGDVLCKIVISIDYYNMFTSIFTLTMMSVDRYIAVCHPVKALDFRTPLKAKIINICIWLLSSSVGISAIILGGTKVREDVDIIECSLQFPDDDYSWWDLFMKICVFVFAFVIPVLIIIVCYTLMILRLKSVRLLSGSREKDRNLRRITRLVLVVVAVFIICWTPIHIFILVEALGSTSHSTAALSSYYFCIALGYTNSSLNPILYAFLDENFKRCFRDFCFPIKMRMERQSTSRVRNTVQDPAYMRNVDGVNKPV
The target in assay [4] is Mu-type opioid receptor (Rattus norvegicus, UniProt P33535). Description: Inhibition of [3H]DAMGO radioligand binding to rat brain opioid receptor mu 1. An outline of the steps: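 Rat brain membranes labelled with [3H]DAMGO (1-3 nM). Incubation 4 h at 25 °C in 50 mM Tris-HCl pH 7.4 with protease inhibitor cocktail. Nonspecific binding with 20 μM levallorphan. 8-10 drug concentrations, run twice. Dilutions in 10 mM Tris-HCl pH 7.4 with 1 mg/mL BSA. IC50 from curve fitting.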
Mu-type opioid receptor (Rattus norvegicus, UniProt P33535), sequence (P33535 whole entry): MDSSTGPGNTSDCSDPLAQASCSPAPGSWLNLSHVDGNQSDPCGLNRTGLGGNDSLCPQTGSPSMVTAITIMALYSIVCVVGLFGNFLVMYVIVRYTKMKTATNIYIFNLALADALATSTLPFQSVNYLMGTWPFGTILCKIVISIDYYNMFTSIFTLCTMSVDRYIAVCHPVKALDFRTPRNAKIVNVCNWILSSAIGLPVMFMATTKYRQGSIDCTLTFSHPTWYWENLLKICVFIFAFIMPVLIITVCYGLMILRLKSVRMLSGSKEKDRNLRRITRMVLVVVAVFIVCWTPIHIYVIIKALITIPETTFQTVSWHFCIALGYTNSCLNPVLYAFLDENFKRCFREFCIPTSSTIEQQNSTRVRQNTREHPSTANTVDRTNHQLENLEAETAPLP

The target in assay [5] is Mu-type opioid receptor (Cavia porcellus, UniProt P97266). Description: The opioid activity against the mu-receptor in the isolated guinea pig ileum(GPI). Format: tissue-based. An outline of the steps: (§1)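 Electrically stimulated contractions of male ICR mouse vas deferens (25-40 g mice) and male Hartley guinea pig ileum longitudinal muscle myenteric plexus strips (250-500 g animals). Tissues held in 37 °C oxygenated Krebs bicarbonate (Mg-free for MVD) at 1 g tension (0.5 g for MVD). Percent inhibition is the contraction height in the 1 min before agonist versus at maximal inhibition. IC50 from nonlinear least squares fit over 2-4 tissues.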
Mu-type opioid receptor (Cavia porcellus, UniProt P97266), sequence (P97266 whole entry): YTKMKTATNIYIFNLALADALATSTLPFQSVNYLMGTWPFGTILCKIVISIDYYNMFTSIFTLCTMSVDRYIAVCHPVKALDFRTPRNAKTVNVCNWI

Assay [6] deals with Delta-type opioid receptor (Mus musculus, UniProt P32300). The experiment in a line: (§2) Opioid activity against delta-receptor of isolated mouse vas deferens(MVD) at 30 uM. An outline of the steps: as §1
Delta-type opioid receptor (Mus musculus, UniProt P32300), sequence (P32300 whole entry): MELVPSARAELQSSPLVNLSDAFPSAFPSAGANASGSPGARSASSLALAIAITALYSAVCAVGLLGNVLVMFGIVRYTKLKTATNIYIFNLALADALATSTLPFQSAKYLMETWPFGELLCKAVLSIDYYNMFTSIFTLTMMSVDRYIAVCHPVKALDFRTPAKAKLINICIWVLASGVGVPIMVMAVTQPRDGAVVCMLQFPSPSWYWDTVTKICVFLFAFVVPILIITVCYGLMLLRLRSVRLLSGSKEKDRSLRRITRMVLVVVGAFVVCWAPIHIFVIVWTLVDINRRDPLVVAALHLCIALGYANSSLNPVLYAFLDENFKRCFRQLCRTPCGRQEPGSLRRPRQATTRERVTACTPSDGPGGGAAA
In assay [7] the target is T1, Kappa-type opioid receptor. Description: Inhibition of [3H]-U-69,593 radioligand binding to Guinea pig Opioid receptor kappa 1; not determined. An outline of the steps: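 Guinea pig brain membranes depleted of μ and δ sites by pretreatment with irreversible ligands BIT and FIT, labelled with [3H]-U69,593 (1.2-2.3 nM). Incubation 4-6 h at 25 °C in 50 mM Tris-HCl pH 7.4 with protease inhibitor cocktail and 1 μg/mL captopril. Nonspecific binding with 1 μM U69,593. 8-10 drug concentrations, run twice. IC50 from curve fitting.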

Assay [8] concerns the target Delta-type opioid receptor (Mus musculus) (UniProt P32300). The assay is described as §2. The method, boiled down:
as §1

Delta-type opioid receptor (Rattus norvegicus, UniProt P33533), sequence (P33533 whole entry): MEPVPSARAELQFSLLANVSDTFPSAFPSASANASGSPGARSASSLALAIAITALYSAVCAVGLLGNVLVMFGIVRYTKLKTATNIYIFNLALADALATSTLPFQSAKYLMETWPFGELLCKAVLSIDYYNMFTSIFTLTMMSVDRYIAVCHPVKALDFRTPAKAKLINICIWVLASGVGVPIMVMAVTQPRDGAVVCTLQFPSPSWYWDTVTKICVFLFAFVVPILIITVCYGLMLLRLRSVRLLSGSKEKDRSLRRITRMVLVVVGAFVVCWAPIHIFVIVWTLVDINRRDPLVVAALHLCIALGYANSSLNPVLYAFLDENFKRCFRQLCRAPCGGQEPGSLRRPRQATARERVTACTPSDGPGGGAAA
Opioid receptors; mu & delta (Rattus norvegicus), sequence (P33533 whole entry, looked up): as the sequence (P33533 whole entry) above
Opioid receptors; mu & delta (Rattus norvegicus), sequence (P33535 whole entry, looked up): as the sequence (P33535 whole entry) above
Delta-type opioid receptor (Mus musculus), sequence (P32300 whole entry): as the sequence (P32300 whole entry) above

For `CN1CCC2(c3cccc(O)c3)CC(=O)CC1C2` (single isomer, unassigned; (+)) [listing 1 of 2 here], the Selectivity in assay [1] is 0.12.
Take `CN1CCC2(c3cccc(O)c3)Cc3[nH]c4ccccc4c3C1C2` (stereo not drawn): the Selectivity in assay [1] was below 0.04. In addition, the IC50 in assay [2] was above 1000 nM; in assay [3], 798 nM; on Mu-type opioid receptor [4] it was 43.9 nM.
With `Oc1cccc(C23CCN(CCc4ccccc4)C(Cc4[nH]c5ccccc5c42)C3)c1` (stereo not drawn) [listing 1 of 2 here], the Selectivity in assay [1] came out at 8.88.
For `CN1CCC2(c3cccc(O)c3)CCCC1C2` (stereo in doubt; (-)-1) [listing 1 of 2 here], the IC50 in assay [2] was above 1000 nM; in assay [3], 819 nM; against Mu-type opioid receptor [5], 639 nM; on Mu-type opioid receptor [4], 20.8 nM.
As for `Oc1cccc(C23CCN(CC4CC4)C(Cc4[nH]c5ccccc5c42)C3)c1` (stereo not drawn), the Selectivity in assay [1] came out at 2.14. Further, the IC50 in assay [2] came to 84.1 nM; in assay [3], 934 nM; on Mu-type opioid receptor [4], 180 nM.
Taken in the same sequence, the figures for `CN1CCC2(c3cccc(O)c3)CC1C[C@@H](NC(=O)Cc1ccccc1)C2` (stereo partly drawn) were 0.52, 227 nM, 2220 nM and 119 nM.
With `Oc1cccc(C23CCN(CCc4ccccc4)C(Cc4[nH]c5ccccc5c42)C3)c1` (single isomer, unassigned; (+)) [listing 1 of 2 here], the Selectivity in assay [1] is below 0.09.
On to `CN1CCC2(c3cccc(O)c3)CC(=O)CC1C2` (single isomer, unassigned; (-)) [listing 1 of 2 here], for which the IC50 came out at 273 nM in assay [2], 981 nM in assay [3] and 33.5 nM at Mu-type opioid receptor [4].
As for `Oc1cccc(C23CCN(CCc4ccccc4)C(Cc4[nH]c5ccccc5c42)C3)c1` (single isomer, unassigned; (-)) [listing 1 of 2 here], the IC50 is 6.2 nM in assay [2], above 1000 nM in assay [3] and 25 nM at Mu-type opioid receptor [4].
As to `CN1CCC2(c3cccc(O)c3)CC1Cc1[nH]c3ccccc3c12` (single isomer, unassigned; (-)) [listing 1 of 2 here], in assay [1], the Selectivity was 2.54.
Same read-out and setting: under `CN1CCC2(c3cccc(O)c3)CCCC1C2` (single isomer, unassigned; (+)) [listing 1 of 2 here] stands below 0.02.
In the case of `Oc1cccc(C23CCN(CCc4ccccc4)C(Cc4[nH]c5ccccc5c42)C3)c1` (single isomer, unassigned; (+)) [listing 2 of 2 here], the IC50 in assay [2] was above 1000 nM; in assay [3], above 1000 nM; on Mu-type opioid receptor [4], 89.2 nM.
`CCCCCCN1CCC2(c3cccc(O)c3)CC1Cc1[nH]c3ccccc3c12` (stereo not drawn): the Selectivity in assay [1] was determined as 2.08. For the same compound, the IC50 was 34 nM in assay [2], above 1000 nM in assay [3] and 70.6 nM at Mu-type opioid receptor [4].
In the same order, the values of `CN1CCC2(c3cccc(O)c3)CC1Cc1[nH]c3c(ccc4ccccc43)c12` (stereo not drawn) are 16.5, 12.6 nM, above 1000 nM and 208 nM.
Taken in the same sequence, the figures for `Oc1cccc(C23CCNC(Cc4[nH]c5ccccc5c42)C3)c1` (stereo not drawn) were 5.14, 69.5 nM, above 10000 nM and 357 nM.
Regarding `CN1CCC2(c3cccc(O)c3)CC1Cc1[nH]c3ccccc3c12` (stereo not drawn), the IC50 in assay [3] was above 1000 nM; in assay [6], 1390 nM and 347 nM; at Mu-type opioid receptor [5] it was 1940 nM and 2070 nM; at Mu-type opioid receptor [4], 21.4 nM and 29.8 nM.
`CN1CCC2(c3cccc(O)c3)CC1Cc1[nH]c3ccc4ccccc4c3c12` (stereo not drawn): the 50% inhibitory concentration (IC50) in assay [2] is above 10000 nM; in assay [3], above 1000 nM; at Mu-type opioid receptor [4], above 1000 nM.
With `CN1CCC2(c3cccc(O)c3)CC(=O)CC1C2` (single isomer, unassigned; (+)) [listing 2 of 2 here], the IC50 amounted to 1140 nM in assay [2], 5070 nM in assay [3] and 137 nM on Mu-type opioid receptor [4].
As for `C=CCN1CCC2(c3cccc(O)c3)CC1Cc1[nH]c3ccccc3c12` (stereo not drawn), the Selectivity in assay [1] was determined as 2.58. The IC50 turned out to be 140 nM in assay [2], 2160 nM in assay [3] and 361 nM at Mu-type opioid receptor [4].
For the compound `CCCCCCCN1CCC2(c3cccc(O)c3)CC1Cc1[nH]c3ccccc3c12` (stereo not drawn), the Selectivity in assay [1] stood at 1.43. Besides, the results for the IC50 (in assay [2]; in assay [3]; at Mu-type opioid receptor [4]) were 46.7 nM, above 1000 nM and 66.6 nM, respectively.
Regarding `CN1CCC2(c3cccc(O)c3)CC(=O)CC1C2` (stereo in doubt; 13) [listing 1 of 2 here], the IC50 in assay [2] was 720 nM; in assay [3] it was 2030 nM; on Mu-type opioid receptor [4], 21.2 nM.
With `CCCCCN1CCC2(c3cccc(O)c3)CC1Cc1[nH]c3ccccc3c12` (stereo not drawn), the Selectivity in assay [1] came out at 3.41. For the same compound, the IC50 in assay [2] was 6.9 nM; in assay [3] it was 993 nM; at Mu-type opioid receptor [4], 23.5 nM.
In the same order, the values of `Oc1cccc(C23CCN(Cc4ccccc4)C(Cc4[nH]c5ccccc5c42)C3)c1` (stereo not drawn) are 2.76, 184 nM, 90 nM and 508 nM.
As for `CN1CCC2(c3cccc(O)c3)CC(=O)CC1C2` (stereo in doubt; 13) [listing 2 of 2 here], in assay [1], the Selectivity is 0.03.
Same read-out and setting: as for `CN1CCC2(c3cccc(O)c3)CC(=O)CC1C2` (single isomer, unassigned; (-)) [listing 2 of 2 here], the figure is 0.12.
For `CN1CCC2(c3cccc(O)c3)CC1C[C@@H](NC(=O)c1ccccc1)C2` (stereo partly drawn), the IC50 is 487 nM in assay [2] and 5560 nM in assay [3].
Regarding `CN1CCC2(c3cccc(O)c3)C/C(=N/Nc3ccccc3)CC1C2` (stereo not drawn), in assay [1], the Selectivity came to 0.08. Moreover, the IC50 in assay [2] is 111 nM; in assay [3], 241 nM; on Mu-type opioid receptor [4] it was 8.7 nM.
Taken in the same sequence, the figures for `CCCCN1CCC2(c3cccc(O)c3)CC1Cc1[nH]c3ccccc3c12` (stereo not drawn) were 4.02, 18 nM, above 1000 nM and 72.4 nM.
As to `Oc1cccc(C23CCN(CCc4ccccc4)C(Cc4[nH]c5ccccc5c42)C3)c1` (single isomer, unassigned; (-)) [listing 2 of 2 here], the Selectivity in assay [1] was 4.03.
Turning to `CN1CCC2(c3cccc(O)c3)Cc3[nH]c4c(ccc5ccccc54)c3C1C2` (stereo not drawn), the Selectivity in assay [1] came to 0.35. Also, the IC50 in assay [2] was 1050 nM; in assay [3] it was above 1000 nM; at Mu-type opioid receptor [4], 366 nM.
Consider `CN1CCC2(c3cccc(O)c3)Cc3nc4ccccc4cc3C1C2` (stereo not drawn), for which the IC50 in assay [3] turned out to be 197 nM.
For `CN1CCC2(c3cccc(O)c3)CCCC1C2` (single isomer, unassigned; (+)) [listing 2 of 2 here], the IC50 was above 1000 nM in assay [2]; 910 nM in assay [3]; 557 nM in assay [6]; 169 nM against Mu-type opioid receptor [5]; 21.4 nM on Mu-type opioid receptor [4].
In the case of `CC(C)C[C@@H](NC(=O)[C@H](Cc1ccccc1)NC(=O)CNC(=O)[C@@H](C)NC(=O)[C@@H](N)Cc1ccc(O)cc1)C(=O)O` [DADLE], the IC50 in assay [7] is 1.71 nM; on Mu-type opioid receptor [5], 28.8 nM.
Consider `CCN1CCC2(c3cccc(O)c3)CC1Cc1[nH]c3ccccc3c12` (stereo not drawn), for which the Selectivity in assay [1] was 5.4. Besides, the results for the IC50 (in assay [2]; in assay [3]; on Mu-type opioid receptor [4]) were 233 nM, above 1000 nM and 1260 nM, respectively.
As to `CN1CCC2(c3cccc(O)c3)CCCC1C2` (stereo in doubt; (-)-1) [listing 2 of 2 here], the Selectivity in assay [1] was below 0.02. For the same compound, in assay [8], the inhibition is 26%.
As for `CN1CCC2(c3cccc(O)c3)CC1Cc1[nH]c3ccccc3c12` (single isomer, unassigned; (-)) [listing 2 of 2 here], the IC50 in assay [2] turned out to be 5.6 nM; in assay [6], 393 nM; on Mu-type opioid receptor [5], 2350 nM; at Mu-type opioid receptor [4] it was 14.2 nM.
As for `CCCN1CCC2(c3cccc(O)c3)CC1Cc1[nH]c3ccccc3c12` (stereo not drawn), the Selectivity in assay [1] was determined as 7.4. Also, the IC50 in assay [2] was 40.5 nM; in assay [3], above 1000 nM; on Mu-type opioid receptor [4], 300 nM.
On to `Oc1cccc(C23CCN(CCc4ccccc4)C(Cc4[nH]c5ccccc5c42)C3)c1` (stereo not drawn) [listing 2 of 2 here], for which the values for the IC50 (in assay [2]; in assay [3]; at Mu-type opioid receptor [4]) were 5.7 nM, above 1000 nM and 50.6 nM, respectively.
